# Assay outcomes as filed in PubChem.
# hDAT+cocaine = modulates human dopamine transporter uptake under cocaine; Q01959; LLC-PK1 hDAT cells, [14C]-dopamine uptake with cocaine IC80; actives deviate in either direction; B-score at 10 µM; hit rate 1.3% among 110,000; AID 449768;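 active = Z score or B-score, a plate-position-corrected score, falls beyond the plate's 99.7% confidence bounds, in either direction; inactive = both scores lie inside the 99.7% bounds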;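 also: scored against the spread of the other compound wells on the same plate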
# HEK293 NFkB inh = inhibitors of the PMA/ionomycin-induced NF-kB reporter in HEK293 cells; HEK-293 NF-kB luciferase reporter, luminescence; inhibition, % at 3 µM; hit rate 0.21% among 62,000; AID 465;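 active = inhibition above the mean of all tested compounds plus 3 SD, cut at about 40% in these data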;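 also: 0% = stimulated DMSO wells and 100% = 10 µM reference inhibitor 5653914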
#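 Reagent: PMA plus ionomycin mix as NF-kB-activating stimulus. Assay system: NF-kB luciferase reporter HEK-293 cells. Technique: luminescence from luciferase substrate reagent. Incubation: 1 h compound pre-incubation, 16 h PMA/ionomycin at 37 °C. Benchmarks: DMSO only as uninhibited control, 10 µM reference inhibitor as full inhibition. Repeats: tested once.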
# AP ELISA ortho = alternative pathway complement inhibition, orthogonal assay | Human serum alternative complement pathway, LPS-coated ELISA, C3 deposition; tested in compound mixtures | inhibition, % at 5 µM | hit rate 0.08% among 62,000 | AID 1235;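 active = inhibition above 30% in each of the two pooled mixtures holding the compound, so the lower value exceeds 30%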;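 also: 0% = serum in Mg-EGTA without compound and 100% = EDTA serum blank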
#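 Assay system: human serum alternative complement pathway, C3 deposition on LPS-coated wells; Dosing: 5 µM per compound in ten-compound mixtures; Detection: Anti-C3 ELISA, OD 450 nm; Buffer or medium: Mg2+-EGTA GVB++ buffer containing human serum at 1:15 dilution; Timing: 1 h at 37 °C; Replication: two different pools per compound.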
# Ec RNAP inh = inhibitors of Escherichia coli RNA polymerase | hit rate 0.2% among 62,000 | P0A8V2 | inhibition, %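 (tested at 10 µM)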 | E. coli RNA polymerase, fluorescence transcription assay; in the data active = inhibition above about 20%;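 also: 0% = enzyme without compound and 100% = no enzyme blank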
# D1 allo mod = allosterically modulates the human D1 dopamine receptor | P21728 | HEK293 D1, CRE-luciferase, dopamine EC30 potentiation; actives deviate in either direction | AID 641 | hit rate 5.9% among 58,000 | B-score at 10 µM;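 active = luminescence count or its row- and column-corrected plate score outside the 99.7% band of the plate's sample wells, on either side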
# D1 mod confirm = D1 receptor (human) allosteric modulation, confirmed | hit rate 88% among 2,200 | luminescence at 10 µM | shares compounds with D1 allo mod | HEK293 D1 CRE-luciferase, dopamine EC30 potentiation; hits give high values;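 active = luminescence in either of two replicates above the same-plate mean plus 3 SD of the low-dose dopamine control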
# D1 no dopamine = activates D1 CRE-luciferase signal without dopamine present; shares compounds with D1 allo mod; HEK293 D1 CRE-luciferase, luminescence, no dopamine; hits give high values; luminescence at 10 µM; hit rate 0.8% among 1,900; AID 646; in the data active = luminescence above about 3900
# Isoprot counter = isoproterenol response counter-screen activity for D1 modulators. shares compounds with D1 allo mod. HEK293 D1 CRE-luciferase, isoproterenol EC30 counter-screen. calls only at 10 µM. hit rate 63% among 2,200;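 active = luminescence in either replicate above plate mean of wells with a partly effective reference agonist dose plus 3 SD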;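 also: isoproterenol raises cAMP through native beta-adrenoceptor Gs so signal bypasses D1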
# * hit, by the source's call; i = inactive; nt = no result shown; + = active, no number. The full list was thinned out, with hits kept by preference.
SMILES,hDAT+cocaine,HEK293 NFkB inh,AP ELISA ortho,Ec RNAP inh,D1 allo mod,D1 mod confirm,D1 no dopamine,Isoprot counter
CCOc1cc(C(=O)Nc2cnccn2)cc(OCC)c1OCC,0.27,0,23,5,0.84,nt,nt,nt
CC1(C)C[C@H](O)[C@@]23C[C@@H](OC2=O)[C@]2(C)C(=CCC4[C@@]5(C)CC[C@H](O)C(C)(C)C5CC[C@]42C)[C@@H]3C1 (stereo partly specified),-0.55,nt,nt,nt,nt,nt,nt,nt
N/C(Cc1cccs1)=N\OC(=O)COc1ccccc1,0.86,nt,nt,nt,nt,nt,nt,nt
COc1ccc(OC)c2[nH]c(=O)c(CCNC(=O)CC(C)C)cc12,-0.94,10,2,3,-0.46,nt,nt,nt
Cc1cc(C)c(NC2=NS(=O)(=O)c3ccccc32)c(C)c1,-0.32,nt,nt,nt,nt,nt,nt,nt
CCOc1ccc(OC(=O)c2cccnc2)cc1,0.61,2,2,6,nt,nt,nt,nt
CNc1nc(C)c(C(=O)c2ccc(Cl)cc2)s1,-0.65,nt,nt,nt,nt,nt,nt,nt
Fc1ccc(-c2nnc3ccc(N4CCCC4)nn23)cc1,2.1,12,23,2,8.3*,11900*,1896,+
COc1ccc(CNC(N)=O)cc1OC,0.1,nt,nt,nt,nt,nt,nt,nt
COc1ccc(Nc2ncc3c(n2)CC(c2ccc(OC)cc2)CC3=O)cc1 (stereo unspecified),1,-2,1,10,7.5*,11768*,1536,+
CCOc1ccc(-c2[nH]ncc2Oc2ccccc2OC)c(O)c1,-0.0075,6,8,4,-0.82,nt,nt,nt
c1ccc(-c2nnc3ccc(N4CCC5(CC4)OCCO5)nn23)cc1,0.16,8,11,4,21*,16736*,1528,+
COc1ccc(CCNC(=O)CN2C(=O)c3ccccc3S2(=O)=O)cc1OC,-1.3,6,11,1,4.3*,7364*,1808,+
Nc1nc(-c2ccc(Cl)cc2)cc(C(F)(F)F)n1,-0.0098,24,9,-2,19*,19568*,1592,+
C=CCc1ccc(OCCOCCNCCCC)c(OC)c1,0.86,nt,nt,nt,nt,nt,nt,nt
CCN(CC)c1ccc2cc(C(C)=O)c(=O)oc2c1,-1,nt,nt,nt,nt,nt,nt,nt
O=C(CSc1nccc(=O)[nH]1)c1ccccc1Br,-0.65,nt,nt,nt,nt,nt,nt,nt
COc1ccc(CSc2nnnn2Cc2ccccc2)cc1OC,1,14,9,3,3.6*,15068*,1692,+
CCOc1ccc(Nc2oc(-c3cccs3)nc2C#N)cc1,0.18,-4,7,2,5.8*,11044*,1540,+
CC1(C)Cc2c(sc3c2c(=N)n(Cc2ccco2)c(=O)n3CC(=O)Nc2cccc(Cl)c2)CO1,-0.0088,15,15,1,4.4,nt,nt,nt
CCn1c2ccccc2c2nnc(SCc3ccccc3)nc21,-0.32,2,10,4,1.5,nt,nt,nt
c1cc(-c2nnc3sc(C4CCCCC4)nn23)ccn1,-0.86,nt,nt,10,nt,nt,nt,nt
CC(Sc1nc(N(C)C)nc(N2CCOCC2)n1)C(=O)Nc1ccccc1 (stereo unspecified),0.42,5,11,9,4.8*,9356*,1600,+
C/C=C/CSc1nc2c(c(=O)[nH]c(=O)n2C)n1CCC,-1.3,9,4,3,14*,14660*,1456,+
CCn1nc(C(=O)NC2=NCCS2)c2ccccc2c1=O,0.07,11,23,0,2.9*,9356*,1640,i
SMILES,hDAT+cocaine,HEK293 NFkB inh,AP ELISA ortho,Ec RNAP inh,D1 allo mod,D1 mod confirm,D1 no dopamine,Isoprot counter
O=C(/C=C/c1ccco1)NC(=S)Nc1ccc(Cl)cn1,-0.78,nt,nt,nt,nt,nt,nt,nt
COc1ccccc1NC(=O)C(NC(=O)OC(C)(C)C)C(C)OCc1ccccc1 (stereo unspecified),0.17,nt,nt,nt,nt,nt,nt,nt
Cn1c(=O)[nH]c(=O)c2c1nc(N1CCCCC1)n2CCCSc1nc2ccccc2s1,1.1,2,nt,nt,5.7*,16664*,1660,+
Cc1cc(Cl)cc(Br)c1OCCCN1C(=O)NC(C)(C)C1=O,0.44,nt,nt,nt,nt,nt,nt,nt
CN(C)c1ccc(/C(=N\O)c2ccccc2)cc1,0.73,10,8,5,3.6*,16920*,2132,+
Cc1cccc(C2CC(c3ccc(F)cc3)Nc3nc(N)nn32)c1 (stereo unspecified),0.04,4,16,4,4.7*,11784*,1444,i
CCOC(=O)c1c(NC(=O)CSc2nnc(-c3cccnc3)o2)sc(C(C)=O)c1C,0.29,8,6,5,4*,6332*,1464,+
CCO[C@H]1OC(C(=O)O)=C[C@@H](c2coc3ccccc3c2=O)[C@@H]1CCCO,0.28,nt,nt,nt,nt,nt,nt,nt
CCCCCn1c(SCCc2ccccc2)nc2c1c(=O)[nH]c(=O)n2C,0.14,18,11,-1,5.5*,12580*,1568,+
CCN1C(=O)NC2C1N(S(C)(=O)=O)CCN2S(C)(=O)=O (stereo unspecified),0.096,12,11,0,-0.2,nt,nt,nt
CC(C)CC(CO)N1CCN(C(=O)c2ccc(Cl)c(Cl)c2)CCC1=O (stereo unspecified),-0.35,nt,nt,nt,nt,nt,nt,nt
CCN(CC)c1ccc(NC(=O)c2ccco2)c(C)c1,-0.73,-4,14,8,-0.079,nt,nt,nt
Cc1cc(Nc2ccc(F)c(Cl)c2)n2ncnc2n1,-0.34,23,22,5,4.3*,8188*,1652,+
C[C@@H]1CC[C@@]2(O[C@@H](CCO)C[C@@H](O)[C@@H]2O)O1,-0.085,nt,nt,nt,nt,nt,nt,nt
Cc1cc(-c2ccco2)n(-c2ccccc2)n1,-0.84,8,-32,5,5.9*,13928*,1688,+
COc1cc2cc(CN(Cc3cccnc3)C(=O)NCc3ccccc3)c(=O)[nH]c2cc1OC,-0.0093,5,17,-8,-0.32,nt,nt,nt
CCc1nc(NCCc2ccccn2)c2nnn(Cc3ccccc3F)c2n1,1.4,3,-15,10,12*,20308*,1720,+
CCOc1ccc(OCC)c(NC(=O)CC2Oc3ccc(C)cc3NC2=O)c1 (stereo unspecified),-1.4,5,4,7,2.7*,6392,1720,i
CCCN1C(=O)c2cc(C(=O)NCc3ccc(OC)cc3)ccc2C1O (stereo unspecified),-0.023,nt,9,5,nt,nt,nt,nt
Cc1cccn2cc(CCNC(=O)c3ccc(Br)o3)nc12,-2,5,20,9,-0.94,nt,nt,nt
O=C1NCC(CN(c2ccccc2)c2ccccc2)O1 (stereo unspecified),-0.045,19,16,1,2.9*,9384*,1528,+
